Experimental findings from ChEMBL document CHEMBL3751835, “Discovery of the imidazole-derived GPR40 agonist AM-3189” (Bioorg Med Chem Lett, 2016) are described below.

The source made the active and inactive calls. The rule behind the calls is not given here.

Data set [1] is described as follows: Oral bioavailability in rat at 2 mg/kg. The class given is ADME, organism-based. Conditions: in vivo. The method, boiled down: (§1)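 Oral doses given as a suspension in aqueous 1% Tween 80 in 1% methylcellulose; IV doses formulated in 10% N,N-dimethylacetamide, 10% ethanol, 30% propylene glycol, 50% sterile water. Animals per species: mouse n = 2 (plasma from two mice at each time point), rat n = 2, dog n = 3, cynomolgus monkey n = 3.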

In data set [2] the test system is MDR1. Description: Permeability across basolateral to apical side in MDCK cells expressing MDR1. Type of data set: ADME, cell-based, Canis lupus familiaris. Conditions: dog, read-out: permeability.
For data set [3], the system named is MDR1. Description: Efflux ratio of permeability from basolateral to apical over apical basolateral side in MDCK cells expressing MDR1. Type of data set: ADME, cell-based, Canis lupus familiaris. Conditions: dog.
Data set [4] has as its target T1, Peroxisome proliferator-activated receptor gamma (Homo sapiens) (UniProt P37231).
T1 sequence (whole entry): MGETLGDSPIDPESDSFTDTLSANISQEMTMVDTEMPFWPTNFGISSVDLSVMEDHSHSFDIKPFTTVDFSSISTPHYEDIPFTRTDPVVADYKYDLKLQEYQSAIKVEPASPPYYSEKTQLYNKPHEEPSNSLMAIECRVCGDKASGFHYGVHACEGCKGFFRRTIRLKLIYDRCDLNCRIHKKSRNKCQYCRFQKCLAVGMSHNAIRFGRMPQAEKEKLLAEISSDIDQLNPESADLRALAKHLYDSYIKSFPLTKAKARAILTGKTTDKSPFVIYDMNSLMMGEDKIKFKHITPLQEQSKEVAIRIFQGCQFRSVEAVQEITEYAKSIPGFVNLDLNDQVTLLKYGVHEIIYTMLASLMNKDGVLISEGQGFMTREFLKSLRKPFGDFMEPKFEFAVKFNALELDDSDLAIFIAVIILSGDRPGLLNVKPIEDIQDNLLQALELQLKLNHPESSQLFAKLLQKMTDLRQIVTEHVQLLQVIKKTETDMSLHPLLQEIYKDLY
Kind of data set: Activity at PPARgamma (unknown origin) by cell based assay.

Data set [5] in a line: Oral bioavailability in cynomolgus monkey at 5 mg/kg. The class given is ADME, organism-based, Macaca fascicularis. The settings on record: in vivo. The method, boiled down: as §1
Data set [6] addresses Free fatty acid receptor 1 (Rattus norvegicus, UniProt Q8K3T4). Description: Agonist activity at rat GPR40 in presence of 0.01% human serum albumin.
The test system of data set [7] is MDR1. Description: Permeability across apical to basolateral side in MDCK cells expressing MDR1. Type of data set: ADME, cell-based, Canis lupus familiaris. The settings on record: dog, read-out: permeability.
Data set [8] has as its system Mus musculus. Kind of data set: Reduction of blood glucose AUC in human islet transplanted nude chimeric mouse at 1 and 10 mg/kg, po administered 1 hr prior to glucose challenge by OGTT. Type of data set: functional, organism-based. A digest of the protocol: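 Nude mice had their endogenous pancreatic β-cells ablated with streptozotocin and were rescued to euglycemia by human islets transplanted under the kidney capsule. Compound was dosed before a glucose challenge, and the glucose AUC was determined.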

The nature of data set [9]: Half life in mouse at 1 mg/kg, iv. The class given is ADME, organism-based. The settings on record: in vivo. The method, boiled down:
as §1

For data set [10], the target named is Free fatty acid receptor 1 (Homo sapiens, UniProt O14842). Kind of data set: Partial agonist activity at human GPR40 expressed in CHO cells measured over 20 secs interval by luminometric analysis in presence of 100% human serum. The class given is cell-based. The method, boiled down:
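Aequorin chemiluminescence read-out of calcium flux in a CHO line stably transfected with human GPR40, giving EC50. Run in buffer containing 0.01% human serum albumin, or in 100% human serum to test activity with plasma proteins present.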

Data set [11] can be described thus: Oral bioavailability in dog at 2 mg/kg. Type of data set: ADME, organism-based, Canis lupus familiaris. The settings on record: in vivo. The method, boiled down: as §1

Free fatty acid receptor 1 (Homo sapiens, UniProt O14842), sequence (O14842 whole entry): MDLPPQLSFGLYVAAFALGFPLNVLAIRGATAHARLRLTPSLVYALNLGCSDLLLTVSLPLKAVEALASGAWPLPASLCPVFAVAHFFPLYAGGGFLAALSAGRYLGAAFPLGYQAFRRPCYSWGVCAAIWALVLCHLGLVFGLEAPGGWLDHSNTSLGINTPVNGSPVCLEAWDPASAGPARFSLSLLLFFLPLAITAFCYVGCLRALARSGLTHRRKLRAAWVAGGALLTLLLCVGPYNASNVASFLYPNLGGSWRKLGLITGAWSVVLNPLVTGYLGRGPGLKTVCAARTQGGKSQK
Free fatty acid receptor 1 (Rattus norvegicus, UniProt Q8K3T4), sequence (Q8K3T4 whole entry): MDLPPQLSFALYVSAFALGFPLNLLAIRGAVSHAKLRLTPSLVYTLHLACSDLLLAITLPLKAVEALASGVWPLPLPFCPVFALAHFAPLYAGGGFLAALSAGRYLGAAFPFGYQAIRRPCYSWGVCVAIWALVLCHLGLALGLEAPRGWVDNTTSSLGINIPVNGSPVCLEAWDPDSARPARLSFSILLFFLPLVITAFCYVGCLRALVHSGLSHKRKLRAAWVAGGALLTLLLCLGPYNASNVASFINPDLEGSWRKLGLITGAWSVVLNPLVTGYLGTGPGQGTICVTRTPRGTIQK

As a reminder, the bioavailability is dose-corrected exposure relative to a reference, in per cent. One may read the efflux ratio as the permeability from basolateral to apical divided by that in the opposite direction, in the common usage. A word on the EC50: it is the concentration giving half of the maximal effect. Usually half-life stands for the time in which the quantity being followed falls by half. As to `Cc1cc(Cl)ccc1-c1cccc(COc2ccc([C@H](CC(=O)O)c3nccn3C)cc2)c1`, the results for the bioavailability in data set [1], in data set [5] and in data set [11] were 43%, 34% and 66%, respectively. Moreover, in data set [2], the Papp B→A was determined as 31 ×10⁻⁶ cm/s. Besides, the efflux ratio in [3] worked out at 22. Moreover, in data set [4], the result was inactive. Moreover, the values for the EC50 in data set [6] and in data set [10] were 0.64 µM and 10 µM, respectively. Further, the Papp A→B in data set [7] came to 1.4 ×10⁻⁶ cm/s. Besides, in data set [8], the outcome was Active. In data set [9], the half-life was 1.5 h.
